# Measurements gathered from unrelated publications.
# Lines come from different studies, so protocols differ.
# Liver carboxylesterase: Liver carboxylesterase (Sus scrofa, UniProt Q29550)
# ADORA3: Adenosine receptor A3 (ADORA3, Homo sapiens, UniProt P0DMS8)
# DRD2: D(2) dopamine receptor (DRD2, Homo sapiens, UniProt P14416)
Compound,target,observed,mode,method,pH,setting,Ki [nM]
COC(=O)[C@H](CSC/C=C(\C)CC/C=C(\C)CCC=C(C)C)NC(=O)c1ccc(-c2ccccc2)cc1,Liver carboxylesterase,enzyme activity,inhibitor,HPLC,,,190000
CC/C=C\C/C=C\C/C=C\C/C=C\C/C=C\CCCC(=O)O,Liver carboxylesterase,enzyme activity,inhibitor,HPLC,pH 7.4,,340
CC(C)CC(C)N1CCCn2c1nc1c2c(=O)n(C)c(=O)n1C (stereo not shown),ADORA3,ligand displacement,,radioligand,,cell membranes,> 10000
O=C1c2ccccc2CCCN1CCCCN1CCN(c2ccccn2)CC1,DRD2,ligand displacement,,radioligand,,,209
CNC(=O)[C@@]12C[C@@H]1[C@@H](n1cnc3c(NCc4cccc(C#CCCCCc5cn(C67CC8CC(CC(C8)C6)C7)nn5)c4)nc(Cl)nc31)[C@H](O)[C@@H]2O,ADORA3,ligand displacement,,radioligand,,cell membranes,21.8
CCN1CCCn2c1nc1c2c(=O)n(C)c(=O)n1C,ADORA3,ligand displacement,,radioligand,,cell membranes,> 10000
COc1cccc(CCC2=NCCN2CCc2ccccc2)c1,DRD2,ligand displacement,,radioligand,,,> 10000
CCCCN1CCCn2c1nc1c2c(=O)n(C)c(=O)n1C,ADORA3,ligand displacement,,radioligand,,cell membranes,> 10000
C#CCNc1nc(Cl)nc2c1ncn2[C@H]1[C@H](O)[C@H](O)[C@]2(C(=O)NC)C[C@H]12,ADORA3,ligand displacement,,radioligand,,cell membranes,1.5
CCCCN1CCC(COC(=O)c2ccc(N)c(OCF)c2)CC1,"5-hydroxytryptamine receptor 1E (HTR1E, Homo sapiens, UniProt P28566)",cell-free assay,,radioligand,,,> 10000
CC[C@H](C)[C@H](NC(=O)CN)C(=O)N[C@H](C(=O)N[C@@H](CC(N)=O)C(=O)N[C@H](C(=O)N[C@@H](CC(C)C)C(=O)N[C@@H](CCC(N)=O)C(=O)N[C@@H](CCCCN)C(=O)N[C@@H](Cc1ccc(O)cc1)C(=O)N[C@@H](Cc1ccc(O)cc1)C(=O)N[C@@H](CO)C(=O)N[C@@H](CCCNC(=N)N)C(=O)N[C@H](C(=O)N[C@@H](CCCNC(=N)N)C(=O)NCC(=O)NCC(=O)N[C@@H](CCCNC(=N)N)C(=O)N[C@H]1CSSC[C@@H](C(=O)N[C@@H](CO)C(=O)N[C@H](C(=O)N[C@@H](CCCNC(=N)N)C(=O)NCC(=O)N[C@@H](CCCNC(=N)N)C(=O)N[C@@H](CCCCN)C(=O)N[C@@H](CO)C(=O)N[C@@H](CO)C(=O)N[C@@H](CCCNC(=N)N)C(=O)N[C@@H](CCCNC(=N)N)C(=O)N[C@@H](CCCCN)C(=O)N[C@@H](CCCCN)C(N)=O)[C@@H](C)O)NC(=O)[C@H](CCCCN)NC(=O)CNC(=O)[C@H]([C@@H](C)CC)NC(=O)[C@H](CCC(N)=O)NC(=O)[C@H](CCC(=O)O)NC(=O)[C@H](CCC(=O)O)NC(=O)[C@H](CCCCN)NC(=O)[C@@H]2CCCN2C(=O)[C@H](CC(C)C)NC(=O)[C@H](CO)NC(=O)[C@H](CO)NC(=O)[C@H](CC(C)C)NC(=O)[C@H](C(C)C)NC(=O)[C@H](C)NC1=O)C(C)C)[C@@H](C)O)[C@@H](C)CC,"Melanocyte-stimulating hormone receptor (MC1R, Homo sapiens, UniProt Q01726)",ligand displacement in cells,,,,,373
Oc1ccc(CCC2=NCCN2CCc2ccccc2)cc1,DRD2,ligand displacement,,radioligand,,,794
CCNC(=O)[C@H]1O[C@@H](n2cnc3c(N)nc(NN=CC4CCC=CO4)nc32)[C@H](O)[C@@H]1O (stereo partly shown),ADORA3,ligand displacement,,radioligand,,,6.32
CCCCC[C@H](O)/C=C/C1=C(CCCCCCC(=O)O)C(=O)CC1,Liver carboxylesterase,enzyme activity,inhibitor,HPLC,pH 7.4,,16000
CCCC[C@H](NC(=O)[C@H](CO)NC(=O)[C@H](Cc1ccc(O)cc1)NC(=O)[C@H](CO)NC(C)=O)C(=O)N[C@@H](CCC(=O)O)C(=O)N[C@@H](Cc1c[nH]cn1)C(=O)N[C@@H](C)C(=O)N[C@@H](CCCNC(=N)N)C(=O)N[C@@H](Cc1c[nH]c2ccccc12)C(=O)NCC(=O)N[C@@H](CCCCN)C(=O)N1CCC[C@H]1C(=O)N[C@H](C(=O)NCC(=O)N[C@@H](CCCCN)C(=O)N[C@@H](CCCCN)C(=O)N[C@@H](CCCNC(=N)N)C(N)=O)C(C)C,"Melanocortin receptor 3 (MC3R, Homo sapiens, UniProt P41968)",ligand displacement in cells,,radioligand,,,> 1000
C=CN1CCCn2c1nc1c2c(=O)n(C)c(=O)n1C,ADORA3,ligand displacement,,radioligand,,cell membranes,> 10000
CC/C=C\C/C=C\C/C=C\C/C=C\C/C=C\C/C=C\CCC(=O)O,Liver carboxylesterase,enzyme activity,inhibitor,HPLC,pH 7.4,,3700
CCCCCCN1CCCn2c1nc1c2c(=O)n(C)c(=O)n1C,ADORA3,ligand displacement,,radioligand,,cell membranes,> 10000
NCCCC[C@H](NC(=O)[C@@H]1CCCN1C(=O)[C@@H]1CSSC[C@H](N)C(=O)N[C@@H](Cc2ccc(O)cc2)C(=O)N[C@@H](Cc2ccccc2)C(=O)N[C@@H](CCC(N)=O)C(=O)N[C@@H](CC(N)=O)C(=O)N1)C(=O)NCC(N)=O,"Vasopressin V2 receptor (AVPR2, Homo sapiens, UniProt P30518)",ligand displacement,,radioligand,,cell membranes,10
